Experimental data reported in ChEMBL document CHEMBL1143388 (Bioorg Med Chem, 2009).

Molecular target: T1, Kappa-type opioid receptor (Homo sapiens, UniProt P41145)
Assay: Agonist activity at human KOPR expressed in CHO cells assessed as enhancement of [35S]GTPgammaS binding
Assay type: functional, cell-based

T1 sequence (P41145 whole entry): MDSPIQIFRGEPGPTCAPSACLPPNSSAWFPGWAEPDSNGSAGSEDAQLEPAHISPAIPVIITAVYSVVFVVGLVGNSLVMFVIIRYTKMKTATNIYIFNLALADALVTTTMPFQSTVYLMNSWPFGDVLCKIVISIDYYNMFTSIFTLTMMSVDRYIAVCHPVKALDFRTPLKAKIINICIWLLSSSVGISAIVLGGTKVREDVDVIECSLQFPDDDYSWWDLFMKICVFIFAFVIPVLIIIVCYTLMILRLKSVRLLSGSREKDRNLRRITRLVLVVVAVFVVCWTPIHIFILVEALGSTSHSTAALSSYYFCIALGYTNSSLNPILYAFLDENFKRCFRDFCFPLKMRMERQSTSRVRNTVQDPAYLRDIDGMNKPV

Structure (SMILES)	EC50
COC(=O)[C@@H]1C[C@H](OC(C)=O)C(=O)[C@H]2[C@@]1(C)CC[C@H]1C(=O)O[C@H](C(=O)O)C[C@]21C	167 nM

Molecular target: Mu-type opioid receptor (Rattus norvegicus, UniProt P33535)
Sequence (P33535 whole entry): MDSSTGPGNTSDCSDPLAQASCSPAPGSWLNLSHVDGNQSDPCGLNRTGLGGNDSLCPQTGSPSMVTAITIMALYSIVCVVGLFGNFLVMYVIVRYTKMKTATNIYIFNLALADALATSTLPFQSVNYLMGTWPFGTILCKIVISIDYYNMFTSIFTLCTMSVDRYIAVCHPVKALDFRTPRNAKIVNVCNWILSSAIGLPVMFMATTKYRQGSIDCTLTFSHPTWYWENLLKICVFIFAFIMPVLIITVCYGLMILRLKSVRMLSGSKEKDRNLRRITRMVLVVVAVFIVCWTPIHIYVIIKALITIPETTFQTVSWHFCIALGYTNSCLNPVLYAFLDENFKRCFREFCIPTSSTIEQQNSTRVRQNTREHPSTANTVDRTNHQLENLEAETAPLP
Assay: Binding affinity to rat MOPR expressed in CHO cells
Assay type: cell-based
Outline: (§1)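 Competitive displacement of [3H]diprenorphine from membranes of CHO cells stably transfected with rat MOPR or mouse DOPR. Buffer: 50 mM Tris-HCl, pH 7.4, with 1 mM EGTA. Ki values were derived from inhibition curves. Each value is the mean of at least three independent experiments run in duplicate.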

Structure (SMILES)	Ki
COC(=O)[C@@H]1C[C@H](OC(C)=O)C(=O)[C@H]2[C@@]1(C)CC[C@H]1C(=O)O[C@H](C(=O)OC(C)C)C[C@]21C	> 1000 nM
COC(=O)[C@@H]1C[C@H](OC(C)=O)C(=O)[C@H]2[C@@]1(C)CC[C@H]1C(=O)O[C@H](c3ccoc3Br)C[C@]21C	> 1000 nM
COC(=O)[C@@H]1C[C@H](OC(C)=O)C(=O)[C@H]2[C@@]1(C)CC[C@H]1C(=O)O[C@H]([C@H](O)c3ccco3)C[C@]21C	> 1000 nM
COC(=O)[C@@H]1C[C@H](OC(C)=O)C(=O)[C@H]2[C@@]1(C)CC[C@H]1C(=O)O[C@H](COC(C)=O)C[C@]21C	> 1000 nM
COC(=O)[C@@H]1C[C@]2(C)[C@H]3C(=O)[C@@H](OC(C)=O)C[C@@H](C(=O)OC)[C@]3(C)CC[C@H]2C(=O)O1	> 1000 nM
CCOC(=O)[C@@H]1C[C@]2(C)[C@H]3C(=O)[C@@H](OC(C)=O)C[C@@H](C(=O)OC)[C@]3(C)CC[C@H]2C(=O)O1	> 1000 nM
COC(=O)[C@@H]1C[C@H](OC(C)=O)C(=O)[C@H]2[C@@]1(C)CC[C@H]1C(=O)O[C@H](C(=O)c3cnccn3)C[C@]21C	> 1000 nM
CCOC[C@@H]1C[C@]2(C)[C@H]3C(=O)[C@@H](OC(C)=O)C[C@@H](C(=O)OC)[C@]3(C)CC[C@H]2C(=O)O1	> 1000 nM
COC(=O)[C@@H]1C[C@H](OC(C)=O)C(=O)[C@H]2[C@@]1(C)CC[C@H]1C(=O)O[C@H](C(=O)c3cccs3)C[C@]21C	> 1000 nM
C=Cc1occc1[C@@H]1C[C@]2(C)[C@H]3C(=O)[C@@H](OC(C)=O)C[C@@H](C(=O)OC)[C@]3(C)CC[C@H]2C(=O)O1	> 1000 nM
COC[C@@H]1C[C@]2(C)[C@H]3C(=O)[C@@H](OC(C)=O)C[C@@H](C(=O)OC)[C@]3(C)CC[C@H]2C(=O)O1	> 1000 nM
COC(=O)[C@@H]1C[C@H](OC(C)=O)C(=O)[C@H]2[C@@]1(C)CC[C@H]1C(=O)O[C@H](C(=O)O)C[C@]21C	> 1000 nM

Molecular target: T1, Kappa-type opioid receptor
Assay: Agonist activity at human KOPR expressed in CHO cells assessed as enhancement of [35S]GTPgammaS binding at 10 uM relative to U50488
Assay type: functional, cell-based

Structure (SMILES)	Emax
COC(=O)[C@@H]1C[C@H](OC(C)=O)C(=O)[C@H]2[C@@]1(C)CC[C@H]1C(=O)O[C@H](C(=O)OC(C)C)C[C@]21C	94%
COC(=O)[C@@H]1C[C@H](OC(C)=O)C(=O)[C@H]2[C@@]1(C)CC[C@H]1C(=O)O[C@H]([C@H](O)c3ccco3)C[C@]21C	111%
COC(=O)[C@@H]1C[C@H](OC(C)=O)C(=O)[C@H]2[C@@]1(C)CC[C@H]1C(=O)O[C@H](COC(C)=O)C[C@]21C	113%
COC(=O)[C@@H]1C[C@]2(C)[C@H]3C(=O)[C@@H](OC(C)=O)C[C@@H](C(=O)OC)[C@]3(C)CC[C@H]2C(=O)O1	99%
CCOC(=O)[C@@H]1C[C@]2(C)[C@H]3C(=O)[C@@H](OC(C)=O)C[C@@H](C(=O)OC)[C@]3(C)CC[C@H]2C(=O)O1	94%
COC(=O)[C@@H]1C[C@H](OC(C)=O)C(=O)[C@H]2[C@@]1(C)CC[C@H]1C(=O)O[C@H](C(=O)c3cnccn3)C[C@]21C	103%
COC(=O)[C@@H]1C[C@H](OC(C)=O)C(=O)[C@H]2[C@@]1(C)CC[C@H]1C(=O)O[C@H](C(=O)c3cccs3)C[C@]21C	103%
C=Cc1occc1[C@@H]1C[C@]2(C)[C@H]3C(=O)[C@@H](OC(C)=O)C[C@@H](C(=O)OC)[C@]3(C)CC[C@H]2C(=O)O1	120%
COC[C@@H]1C[C@]2(C)[C@H]3C(=O)[C@@H](OC(C)=O)C[C@@H](C(=O)OC)[C@]3(C)CC[C@H]2C(=O)O1	98%
COC(=O)[C@@H]1C[C@H](OC(C)=O)C(=O)[C@H]2[C@@]1(C)CC[C@H]1C(=O)O[C@H](C(=O)O)C[C@]21C	99%

Molecular target: Delta-type opioid receptor (Mus musculus, UniProt P32300)
Sequence (P32300 whole entry): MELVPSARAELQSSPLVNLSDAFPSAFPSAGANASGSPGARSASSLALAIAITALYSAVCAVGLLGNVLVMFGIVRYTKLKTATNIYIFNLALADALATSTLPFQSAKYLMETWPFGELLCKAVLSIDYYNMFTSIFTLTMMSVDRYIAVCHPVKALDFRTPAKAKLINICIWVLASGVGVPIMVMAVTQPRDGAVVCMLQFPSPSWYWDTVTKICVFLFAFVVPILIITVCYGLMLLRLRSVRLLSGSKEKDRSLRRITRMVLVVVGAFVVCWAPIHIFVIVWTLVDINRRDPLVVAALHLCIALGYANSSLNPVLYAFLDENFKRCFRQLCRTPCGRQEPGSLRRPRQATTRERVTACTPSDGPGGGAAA
Assay: Binding affinity to mouse DOPR expressed in CHO cells
Assay type: cell-based
Outline: as §1

Structure (SMILES)	Ki
COC(=O)[C@@H]1C[C@H](OC(C)=O)C(=O)[C@H]2[C@@]1(C)CC[C@H]1C(=O)O[C@H](C(=O)OC(C)C)C[C@]21C	> 1000 nM
COC(=O)[C@@H]1C[C@H](OC(C)=O)C(=O)[C@H]2[C@@]1(C)CC[C@H]1C(=O)O[C@H](c3ccoc3Br)C[C@]21C	> 1000 nM
COC(=O)[C@@H]1C[C@H](OC(C)=O)C(=O)[C@H]2[C@@]1(C)CC[C@H]1C(=O)O[C@H]([C@H](O)c3ccco3)C[C@]21C	> 1000 nM
COC(=O)[C@@H]1C[C@H](OC(C)=O)C(=O)[C@H]2[C@@]1(C)CC[C@H]1C(=O)O[C@H](COC(C)=O)C[C@]21C	> 1000 nM
COC(=O)[C@@H]1C[C@]2(C)[C@H]3C(=O)[C@@H](OC(C)=O)C[C@@H](C(=O)OC)[C@]3(C)CC[C@H]2C(=O)O1	> 1000 nM
CCOC(=O)[C@@H]1C[C@]2(C)[C@H]3C(=O)[C@@H](OC(C)=O)C[C@@H](C(=O)OC)[C@]3(C)CC[C@H]2C(=O)O1	> 1000 nM
COC(=O)[C@@H]1C[C@H](OC(C)=O)C(=O)[C@H]2[C@@]1(C)CC[C@H]1C(=O)O[C@H](C(=O)c3cnccn3)C[C@]21C	> 1000 nM
CCOC[C@@H]1C[C@]2(C)[C@H]3C(=O)[C@@H](OC(C)=O)C[C@@H](C(=O)OC)[C@]3(C)CC[C@H]2C(=O)O1	> 1000 nM
COC(=O)[C@@H]1C[C@H](OC(C)=O)C(=O)[C@H]2[C@@]1(C)CC[C@H]1C(=O)O[C@H](C(=O)c3cccs3)C[C@]21C	> 1000 nM
C=Cc1occc1[C@@H]1C[C@]2(C)[C@H]3C(=O)[C@@H](OC(C)=O)C[C@@H](C(=O)OC)[C@]3(C)CC[C@H]2C(=O)O1	> 1000 nM
COC[C@@H]1C[C@]2(C)[C@H]3C(=O)[C@@H](OC(C)=O)C[C@@H](C(=O)OC)[C@]3(C)CC[C@H]2C(=O)O1	> 1000 nM
COC(=O)[C@@H]1C[C@H](OC(C)=O)C(=O)[C@H]2[C@@]1(C)CC[C@H]1C(=O)O[C@H](C(=O)O)C[C@]21C	> 1000 nM

Molecular target: T1, Kappa-type opioid receptor
Assay: Displacement of [3H]diprenorphine from human KOPR expressed in CHO cells
Assay type: cell-based

Structure (SMILES)	Ki
COC(=O)[C@@H]1C[C@H](OC(C)=O)C(=O)[C@H]2[C@@]1(C)CC[C@H]1C(=O)O[C@H](C(=O)O)C[C@]21C	55 nM
